The source of these data is ChEMBL document CHEMBL1132425, “Synthesis and antiviral activity of ethidium-arginine conjugates directed against the TAR RNA of HIV-1” (J Med Chem, 1999).

Assay [1] deals with PBMC. Nature of the assay: (§1) Anti-HIV-1 activity against PBMC cell lines. It counts as functional, Homo sapiens. In outline:
(§2)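 Infected PBMC grown 7 days with graded compound concentrations after virus incubation; HIV-1 production measured as reverse transcriptase activity in culture supernatant. Triplicate per concentration, whole experiment done twice.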

The subject of assay [2] is MT4. Briefly: (§3) Cytotoxicity towards uninfected MT-4 cell lines. Conditions: Homo sapiens. The assay is classed as functional. In outline: (§4)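 Uninfected MT4 cells with graded compound levels; viability by MTT reduction to formazan. Triplicate per concentration, experiment run twice.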
Assay [3] has as its system CEM-SS. Briefly: Cytotoxicity towards uninfected CEM-SS cell lines. It counts as functional. Conditions: Homo sapiens. In short, it runs like this:
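Uninfected CEM-SS cells exposed 5 days to varied compound concentrations; viability by MTT colorimetric test. CC50 is the concentration halving OD540, from median-effect dose analysis. Triplicate per concentration, experiment repeated twice.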

Assay [4] concerns MT4. Nature of the assay: (§5) Anti-HIV-1 activity against MT-4 cell lines. It counts as functional, cell-based. Conditions: Homo sapiens. In short, it runs like this: (§6)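 MT4 cells (RPMI + 10% heat-treated FCS) infected with HIV-1; protection from virus-induced cytopathicity read by MTT reduction to formazan by mitochondrial dehydrogenases. Triplicate per concentration, experiment repeated twice. Where inhibition stayed under 50%, the measured percentage is reported in parentheses.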

In assay [5] the test system is CEM-SS. Briefly: Anti-HIV-1 activity against CEM-SS cell lines. It counts as functional, cell-based. The conditions noted are these: Homo sapiens. In short, it runs like this: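 HIV-1 LAI (grown in CEM-SS) infecting CEM-SS cells kept in RPMI + 10% heat-treated FCS; 30-min adsorption, unbound virus washed off, then 5 days culture with graded compound concentrations. Virus output read as reverse transcriptase activity in supernatant. Triplicate per concentration, experiment run twice; IC50 from median-effect plot of dose-effect data.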

The subject of assay [6] is PBMC. Nature of the assay: Cytotoxicity towards uninfected PBMC cell lines. It counts as functional. The conditions noted are these: Homo sapiens. In short, it runs like this: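 Uninfected PBMC incubated 7 days with compound; viability by colorimetric MTT assay. Triplicate per concentration, experiment repeated twice.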
For assay [7], the system named is PBMC. Described as §1. It counts as functional, cell-based. Conditions: Homo sapiens. In outline: as §2
For assay [8], the system named is MT4. Described as §5. The conditions noted are these: Homo sapiens. It counts as functional. In outline: as §6
Assay [9] deals with MT4. The description is as §3. The assay is classed as functional, Homo sapiens. In outline:
as §4

SMILES strings stand for the structures. pIC50: −log10 of the molar value.

A word on the Inhibition: it is the percentage by which the read-out fell short of the control. Read a high Inhibition as a strong effect. The term CC50 denotes the concentration giving 50% cytotoxicity. Low values mean harm at low concentration, high ones better tolerance by the cells. Usually pIC50 stands for −log10 of the IC50, conventionally taken in molar units. Take `C[n+]1c(-c2cccc(C(=O)NCCCCCC(=O)NC(CCCN=C(N)N)C(=O)O)c2)c2cc(N)ccc2c2ccc(N)cc21.[Cl-]` (centres undefined): in [1], the Inhibition was determined as 40%. Besides, the figures for the CC50 in [2], in assay [3] and in [6] were 59 µM, above 100 µM and above 100 µM, respectively. Moreover, the pIC50 in assay [4], in [5] and in assay [7] was below 4.00 in each case.

For the compound `C[n+]1c(-c2cccc(C(=O)NCCCCCC(=O)NCCC(=O)NC(CCCN=C(N)N)C(=O)O)c2)c2cc(N)ccc2c2ccc(N)cc21` (centres undefined), the CC50 in assay [2], in assay [3] and in assay [6] was above 100 µM throughout. Further, the pIC50 in [4] is 4.96; in [5], 5.62; in assay [7] it was 5.60.

Turning to `COC(=O)C(CCCN=C(N)N)NC(=O)CCNC(=O)c1cccc(-c2c3cc(N)ccc3c3ccc(N)cc3[n+]2C)c1` (centres undefined), the CC50 in assay [2] is 21 µM; in assay [3] it was 85 µM; in assay [6] it was 47 µM. Further, the pIC50 is below 4.00 in assay [4], 4.08 in [5] and 4.11 in [7].

Take `C[n+]1c(-c2cccc(C(=O)NCCC(=O)NC(CCCN=C(N)N)C(=O)O)c2)c2cc(N)ccc2c2ccc(N)cc21` (centres undefined): the values for the CC50 in assay [2], in assay [3] and in assay [6] were 47 µM, above 100 µM and above 100 µM, respectively. The pIC50 was below 4.00 in assay [4], below 4.00 in assay [5] and 4.14 in assay [7].

As for `C[n+]1c(-c2cccc(C(=O)O)c2)c2cc(N)ccc2c2ccc(N)cc21`, the CC50 in [2] was 42 µM; in assay [3], above 100 µM; in [6], 44 µM. The pIC50 is below 4.00 in assay [4], 4.02 in assay [5] and 4.70 in assay [7].

With `COC(=O)C(CCCN=C(N)N)NC(=O)CCCCCNC(=O)c1cccc(-c2c3cc(N)ccc3c3ccc(N)cc3[n+]2C)c1` (centres undefined), the CC50 in assay [2] was 60 µM; in [3], above 100 µM; in [6] it was above 100 µM. The pIC50 was below 4.00 in [4], below 4.00 in assay [5] and 4.05 in assay [7].

Regarding `COC(=O)C(CCCN=C(N)N)NC(=O)CCNC(=O)CCCCCNC(=O)c1cccc(-c2c3cc(N)ccc3c3ccc(N)cc3[n+]2C)c1.[Cl-]` (centres undefined), the CC50 in assay [8], in assay [3] and in assay [6] was above 100 µM each time. The compound also had an Inhibition in assay [9] of 45%. In addition, the pIC50 in assay [4] is below 4.00; in assay [5], 5.34; in assay [7] it was 5.06.
